Screening data as filed in PubChem.
The list is a sample of the results.
PGC1a acetyl up – raises PGC1a acetylation signal in U2OS cells; U2OS PGC1a acetylation AlphaScreen, overnight; activation, % at 15.6 µM; actives 0.21% (n = 350,000); AID 651723;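 active means every replicate reaching activation of at least 50%, whatever the mean replicate activation; inconclusive means replicates that disagree or another doubt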;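 further: hits raise the AlphaScreen acetylation signal above neutral controls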
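System – flag-PGC1a/GCN5 U2OS cells · Quantity – 7000 U2OS cells per well · Signal – AlphaScreen proximity luminescence, anti-acetyl-lysine antibody · Schedule – overnight compound treatment, 37 °C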
Hep G6PC suppr – PGC-1a acetylation activators affecting G6PC expression in hepatocytes. G6PC suppression (normalized activity, % of positive control; higher = more suppression), % at 26 µM. primary mouse hepatocytes, G6PC mRNA qPCR, forskolin. 240 tested, under 10 active. shares compounds with PGC1a acetyl up;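 active means dose curves showing G6PC suppression whose half-maximal dose is at most twice the top valid dose; inconclusive means flat curves with moderate negative activity, or unreliable fits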;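 further: G6PC expression relative to GAPDH housekeeping gene as delta delta Ct; 0% = median of neutral control wells and 100% = median of positive control wells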
Hep PCK1 suppr – PGC-1a acetylation activator altering hepatocyte PCK1 expression | shares compounds with PGC1a acetyl up | primary mouse hepatocytes, PCK1 mRNA qPCR, forskolin-stimulated | PCK1 expression decrease, unspecified at 26 µM | 230 tested, under 10 active | AID 743465;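 active means compounds lowering PCK1 expression whose fitted half-maximal concentration is at most twice the top tested dose; inconclusive means flat fit with moderate opposite-direction effect, or poor fit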;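 further: values are delta delta Ct of PCK1 relative to GAPDH; higher delta delta Ct means lower PCK1 expression so positive values indicate hits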
PGC1a hep suppr – PGC-1a acetylation activators affecting PGC-1a expression in hepatocytes; shares compounds with PGC1a acetyl up; primary mouse hepatocytes, PGC-1a mRNA qPCR, forskolin; top dose 26 µM; max activity (PGC-1a expression decrease), %; 240 tested, under 10 active; AID 743467;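 active means compound lowering PGC-1a expression with fitted half-maximal concentration at most twice its top tested dose; inconclusive means flat curve with moderate opposite-direction effect, or poor fit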;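 further: 0% = neutral control wells median and 100% = positive control wells median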
An asterisk follows results filed as active; [ ] = remark or other dose.

CCN1CCN(c2ncc(C(=O)Nc3cc(Cl)ccc3OC)c3ccccc23)CC1 was read as PGC1a acetyl up -93, Hep G6PC suppr 272[8 µM], Hep PCK1 suppr inconclusive and PGC1a hep suppr 110.
`COc1ccc2nc3cc(Cl)ccc3c(Nc3cc(CN4CCCC4)c(O)c(CN4CCCC4)c3)c2n1` gave PGC1a acetyl up -72.
`O=C(CC1CC1)N[C@@H]1CC[C@H](CCNS(=O)(=O)c2ccc(Cl)cc2)O[C@H]1CO` gave PGC1a acetyl up -64.
CCOC(=O)c1ccccc1NS(=O)(=O)c1ccc(OCC)cc1 was read as PGC1a acetyl up inconclusive, Hep G6PC suppr 17, Hep PCK1 suppr 50 and PGC1a hep suppr 70.
For COc1ccc(S(=O)(=O)NNC(=O)c2csc(-n3nc(C)cc3C(F)(F)F)n2)cc1 the results were PGC1a acetyl up -54, Hep G6PC suppr 29, Hep PCK1 suppr -10 and PGC1a hep suppr 122.
Screening COc1ccc(-c2cnc3c(c2)C(=O)N([C@H](C)CO)C[C@H](C)[C@@H](CN(C)C(=O)C2CC2)O3)cc1 returned PGC1a acetyl up -111.
For C[C@@H]1CCCCO[C@@H](CN(C)C)[C@@H](C)CN([C@H](C)CO)C(=O)c2cc(NS(=O)(=O)c3ccc(Cl)cc3)ccc2O1 the results were PGC1a acetyl up -45.
CN(C)CCCNc1cc(-c2ccccc2)nc2cc(-c3cccc(F)c3)nn12 was read as PGC1a acetyl up inconclusive, Hep G6PC suppr inactive, Hep PCK1 suppr inconclusive and PGC1a hep suppr inconclusive.
For Cc1cc2nc(/C=C/c3cccnc3)[nH]c2cc1C the results were PGC1a acetyl up -67.
COc1ccccc1-c1ccc2c(c1)C(C)(Cc1ccc(OC(F)(F)F)cc1)C(=O)N2 (configuration not stated) was read as PGC1a acetyl up inconclusive, Hep G6PC suppr -17, Hep PCK1 suppr 52 and PGC1a hep suppr 51.
COc1ccc(CCNc2ccc(C(CC(N)=O)NC(=O)c3cc(C)cc(C)c3)cc2[N+](=O)[O-])cc1 (configuration not stated) was read as PGC1a acetyl up -46.
`CCCCN(CC)CCCNC(=O)c1cc2c(=O)n(CC)c3ccccc3c2s1` gave PGC1a acetyl up inconclusive, Hep G6PC suppr inactive, Hep PCK1 suppr 214 and PGC1a hep suppr 172.
Screening COc1cccc2c1C(=O)c1c(O)c3c(c(O)c1C2=O)C[C@@](O)(C(C)=O)C[C@@H]3O[C@H]1C[C@H](N)[C@H](O)[C@H](C)O1 returned PGC1a acetyl up -51.
Screening CO[C@@H]1CN(C)C(=O)c2cc(NC(C)=O)ccc2OC[C@@H](C)N(Cc2ccccc2C(=O)O)C[C@@H]1C returned PGC1a acetyl up -43.
`CCOc1ccnc(OCC)c1Br` gave PGC1a acetyl up -44.
Screening CCNC(=O)C1(C)CCCN1Cc1ccccc1Cl (configuration not stated) returned PGC1a acetyl up -49, Hep PCK1 suppr 22 and PGC1a hep suppr 24.
`CCn1c(SC/C=C/c2ccccc2)nnc1-c1cccs1` gave PGC1a acetyl up -50, Hep G6PC suppr 109, Hep PCK1 suppr 59 and PGC1a hep suppr 154.
For COc1ccc(Br)cc1CNc1ccccc1 the results were PGC1a acetyl up -40, Hep G6PC suppr 10, Hep PCK1 suppr 50 and PGC1a hep suppr 28.
CC(C)C#Cc1cnc2c(c1)C(=O)N([C@H](C)CO)C[C@H](C)[C@H](CN(C)C(=O)c1ccccn1)O2 was read as PGC1a acetyl up -45.
For Cc1ccc(S(=O)(=O)NC(CC(C)C)C(=O)N2CCCCCCC2)cc1 (configuration not stated) the results were PGC1a acetyl up 64*, Hep G6PC suppr 7, Hep PCK1 suppr 77 and PGC1a hep suppr 77.
Screening O=C(CCCn1c(=O)[nH]c2cc(Cl)ccc2c1=O)NCCC1=CCCCC1 returned PGC1a acetyl up 73*, Hep G6PC suppr 60, Hep PCK1 suppr inconclusive and PGC1a hep suppr -24.
CO[C@H]1CN(C)C(=O)c2ccc(NC(=O)c3ccno3)cc2OC[C@H](C)NC[C@H]1C was read as PGC1a acetyl up -51.
Screening O=S(=O)(c1cccc(F)c1)N1CCN(Cc2cc3c(cc2Br)OCCO3)CC1 returned PGC1a acetyl up 108*, Hep G6PC suppr 1, Hep PCK1 suppr 53 and PGC1a hep suppr 112.
`Cc1ccc(Cl)cc1NC(=O)Cn1nc(-c2cccs2)ccc1=O` gave PGC1a acetyl up -40, Hep G6PC suppr -7, Hep PCK1 suppr -25 and PGC1a hep suppr 17.
Screening Cc1cc(C)c2c(-n3cccc3)c(C(=O)NNS(=O)(=O)c3ccccc3)sc2n1 returned PGC1a acetyl up 173* and PGC1a hep suppr inconclusive.
For O=C(CC1CC1)N[C@H]1CC[C@@H](CCNS(=O)(=O)c2ccc(Cl)cc2)O[C@@H]1CO the results were PGC1a acetyl up -67.
Screening Cc1nc2[nH]c(=O)c3c(n2n1)NC1=C(C(=O)CC(C)(C)C1)C3c1ccccc1 (configuration not stated) returned PGC1a acetyl up -84.
For C[C@@H]1CN([C@@H](C)CO)C(=O)c2cc(C#CCN(C)C)cnc2O[C@@H]1CN(C)S(=O)(=O)c1cn(C)cn1 the results were PGC1a acetyl up -68.
Cc1ccc(C)c(NC(=O)c2nnn(Cc3ccccc3)c2N)c1 was read as PGC1a acetyl up -47.
Screening CN(C)c1ncnc2c1ccn2C1OC(CO)C(O)C1O (configuration not stated) returned PGC1a acetyl up -52.
C=C[C@H]1C(C(=O)OCC)=CC[C@@H](c2ccccc2)N1S(=O)(=O)c1ccc(C)cc1 was read as PGC1a acetyl up inconclusive, Hep G6PC suppr -62, Hep PCK1 suppr inconclusive and PGC1a hep suppr 57.
For C[C@@H]1CN([C@@H](C)CO)C(=O)c2c(c3ccccc3n2C)-c2ccccc2CO[C@@H]1CN(C)C(=O)Nc1cccc(C(F)(F)F)c1 the results were PGC1a acetyl up 79*, Hep G6PC suppr 103[23.5 µM], Hep PCK1 suppr 45[23.5 µM] and PGC1a hep suppr 58.
O=C(N/N=C/c1ccc(OC2CSC2)cc1)c1ccc(CN2CCOCC2)cc1 was read as PGC1a acetyl up -42.
Screening CCCCn1c(CN(Cc2ccccc2)Cc2ccccc2)nc2c1c(=O)n(C)c(=O)n2C returned PGC1a acetyl up inconclusive, Hep G6PC suppr 0, Hep PCK1 suppr 193 and PGC1a hep suppr 67.
`Cc1cc2c(cc1S(=O)(=O)N1CCc3ccccc31)NC(=O)CO2` gave PGC1a acetyl up inconclusive, Hep PCK1 suppr 19 and PGC1a hep suppr 15.
`CCOC(=O)C1=Nc2ccccc2C1=[N+]=[N-]` gave PGC1a acetyl up -45.
Screening Cc1ccc(C(=O)NNC(=O)c2cccc(Br)c2)cc1 returned PGC1a acetyl up -63.
Screening C[n+]1cccc(CNC(=O)/C=N/O)c1 returned PGC1a acetyl up -51.
For O=C(Cc1ccccn1)NCC[C@@H]1CC[C@@H](NC(=O)Nc2ccc(C(F)(F)F)cc2)[C@@H](CO)O1 the results were PGC1a acetyl up -45.
CCCCN(CCCC)S(=O)(=O)c1ccc2oc(C(=O)N3CCOCC3)c(C)c2c1 was read as PGC1a acetyl up 102*, Hep G6PC suppr 11, Hep PCK1 suppr 5.3 and PGC1a hep suppr 48.
For CCOc1nc(NC(=O)NS(=O)(=O)c2ccccc2F)nc(-c2ccccc2)n1 the results were PGC1a acetyl up -50.
Screening COc1ccc(C(CNC(=O)c2cccc(N(C)C)c2)N2CCCC2)cc1 (configuration not stated) returned PGC1a acetyl up -47, Hep G6PC suppr 176, Hep PCK1 suppr 121 and PGC1a hep suppr 28.
`CC(=O)c1cccc(N(C(=O)Cn2nnc3ccccc32)C(C(=O)NCc2ccccc2)c2ccccn2)c1` (configuration not stated) gave PGC1a acetyl up inconclusive, Hep G6PC suppr -29, Hep PCK1 suppr -11 and PGC1a hep suppr -33.
CC(=O)c1cccc(N(C(=O)c2cnccn2)C(C(=O)NCc2ccccc2)c2ccco2)c1 (configuration not stated) was read as PGC1a acetyl up 96*, Hep G6PC suppr 45, Hep PCK1 suppr 129 and PGC1a hep suppr 188.
CCOc1ccc(N(C)S(=O)(=O)c2cc(-c3cc(C)no3)ccc2OC)cc1 was read as PGC1a acetyl up 54*, Hep G6PC suppr 23, Hep PCK1 suppr 61 and PGC1a hep suppr 57.
